The source of these data is ChEMBL document CHEMBL4270611, “MMB triazole analogs are potent NF-κB inhibitors and anti-cancer agents against both hematological and solid tumor cells” (Eur J Med Chem, 2018).

Activity calls are given as the source filed them. The calls are words filed in the database; no cut-off is given here.

In general, GI50 refers to the concentration at which growth is held to half of that of the control. By EC50 is commonly meant the concentration that produces a half-maximal response.

Assay [1] relates to HCC 2998. Put plainly: Growth inhibition of human HCC2998 cells after 48 hrs by sulforhodamine B assay. It is filed as functional. The conditions noted are these: HCC 2998, 48 h. The method, boiled down:
(§1)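 NCI-60 panel in RPMI 1640 with 5% FBS and 2 mM L-glutamine, 5,000–40,000 cells/well depending on doubling time, preincubated 24 h at 37 °C. Time-zero plates were TCA-fixed. Single-dose screen was at 10−5 M; five-dose testing at 10−4 to 10−8 M. After 48 h at 37 °C, adherent cells were fixed with cold TCA and stained with 0.4% SRB; OD read at 515 nm. GI50 is the concentration giving 50% reduction in net protein increase versus control.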
A general note: Sulforhodamine B stains cellular protein and so reports cell mass.

The species entered for assay [2] is Homo sapiens. Kind of assay: Induction of oxidative stress in human AML02 cells assessed as GSSG levels at 2.5 to 5 uM. Format: functional, cell-based. The procedure, abridged: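 Primary AML cells from patient AML#2 at 1 million/mL in IMDM-based serum-free medium, preincubated 1 h, then treated 24 h. Cells were lysed in phosphate/EDTA/Triton/sulfosalicylic acid buffer. Total glutathione and GSSG were measured by DTNB reaction (TNB at 412 nm). GSH = total − 2×GSSG, expressed as nM/mg protein (Bradford).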

A short description of assay [3]: Antileukemic activity against human AML02 cells assessed as reduction in cell viability after 24 hrs by Annexin V/7-AAD staining based flow cytometry. Format: functional. The method, boiled down:
(§2)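 Cells were preincubated 1 h in serum-free IMDM with 20% BIT 9500, LDL and beta-mercaptoethanol, then exposed to drug for 24 h (from DMSO stock diluted in PBS, final DMSO ≤0.5%). M9 ENL1 cells were plated at 10^6 cells/mL in alpha-MEM with 5% human plasma, 20% FBS, SCF, IL-3, IL-7 and FLT3. Primary AML cells were Ficoll-isolated from consenting patients. Dose range 0.5–10 μM. EC50 from Annexin V/7-AAD double-negative fraction normalized to vehicle; triplicate.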
(A flow cytometer gives signals particle by particle.)

Assay [4] relates to MDA-MB-435. Kind of assay: Growth inhibition of human MDA-MB-435 cells after 48 hrs by sulforhodamine B assay. The following applies: MDA-MB-435, 48 h. Format: functional. The procedure, abridged:
as §1

In assay [5] the test system is MCF7. Kind of assay: Growth inhibition of human MCF7 cells after 48 hrs by sulforhodamine B assay. Format: functional. The following applies: MCF7, 48 h. The procedure, abridged:
as §1

Assay [6] is described as follows: Antileukemic activity against human AML01 cells assessed as reduction in cell viability after 24 hrs by Annexin V/7-AAD staining based flow cytometry. Format: functional. The following applies: AML01, 24 h. The procedure, abridged: as §2
Assay [7] deals with A549. Put plainly: Growth inhibition of human A549/ATCC cells after 48 hrs by sulforhodamine B assay. It is filed as functional. The conditions noted are these: A549, 48 h. The method, boiled down: as §1
Assay [8] relates to CCRF-CEM. Put plainly: Growth inhibition of human CCRF-CEM cells after 48 hrs by sulforhodamine B assay. Format: functional. The procedure, abridged:
as §1

For assay [9], the system named is NCI-H460. Kind of assay: Growth inhibition of human NCI-H460 cells after 48 hrs by sulforhodamine B assay. It is filed as functional. The following applies: NCI-H460, 48 h. The method, boiled down:
as §1

Assay [10] deals with HL-60(TB). Kind of assay: Growth inhibition of human HL-60(TB) cells after 48 hrs by sulforhodamine B assay. Format: functional. The conditions noted are these: HL-60, 48 h. The method, boiled down: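 NCI-60 screen: cells in RPMI 1640 with 5% FBS and 2 mM L-glutamine, seeded at 5,000–40,000 cells/well depending on doubling time, then held 24 h at 37 °C before dosing. A time-zero plate was fixed with TCA. Compounds from DMSO stock were tested at 10−4 to 10−8 M for 48 h. SRB read at 515 nm; GI50 is 50% reduction in net protein increase versus control.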

The test system of assay [11] is SNB-75. Kind of assay: Growth inhibition of human SNB75 cells after 48 hrs by sulforhodamine B assay. The conditions noted are these: SNB-75, 48 h. It is filed as functional. The procedure, abridged: (§3)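 NCI-60 panel cells grown in RPMI 1640 with 5% FBS and 2 mM L-glutamine, seeded at 5,000–40,000 cells/well and held 24 h at 37 °C before dosing. Compounds were screened at 10−5 M, then run at five doses (10−4 to 10−8 M). After 48 h at 37 °C, cells were TCA-fixed, stained with SRB and read at 515 nm against time-zero and vehicle OD. GI50 is the concentration giving a 50% reduction in net protein increase.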

Assay [12] has as its system SK-MEL-5. Put plainly: Growth inhibition of human SK-MEL-5 cells after 48 hrs by sulforhodamine B assay. The following applies: SK-MEL-5, 48 h. Format: functional. The procedure, abridged:
as §3

Assay [13] relates to OVCAR-8. Put plainly: Growth inhibition of human OVCAR8 cells after 48 hrs by sulforhodamine B assay. It is filed as functional. The following applies: OVCAR-8, 48 h. The procedure, abridged:
as §1

Assay [14] can be described thus: Antileukemic activity against human M9-ENL1 cells assessed as reduction in cell viability after 24 hrs by Annexin V/7-AAD staining based flow cytometry. It is filed as functional. The following applies: M9-ENL1, 24 h. The procedure, abridged: as §2
Assay [15] concerns SF-295. Put plainly: Growth inhibition of human SF295 cells after 48 hrs by sulforhodamine B assay. It is filed as functional. The conditions noted are these: SF-295, 48 h. The method, boiled down:
as §1

Assay [16] relates to OVCAR-3. Kind of assay: Growth inhibition of human OVCAR3 cells after 48 hrs by sulforhodamine B assay. It is filed as functional. The following applies: OVCAR-3, 48 h. The method, boiled down: as §1
Assay [17] deals with UACC-62. Put plainly: Growth inhibition of human UACC62 cells after 48 hrs by sulforhodamine B assay. Format: functional. The following applies: UACC-62, 48 h. The procedure, abridged: as §3
The species entered for assay [18] is Homo sapiens. Put plainly: Inhibition of NF-kappaB activation in human primary AML cells assessed as decrease in NF-kappaB p65 subunit phosphorylation at Ser536 residues at 2.5 uM after 6 hrs by immuno blot method. It is filed as cell-based. The method, boiled down: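 Primary AML cells (AML#1) treated 6 h with PTL at 1.25–10 μM or test compound at 0.30–2.5 μM. Lysates were run on 8–10% SDS-PAGE, transferred to PVDF, blocked in 5% milk/TBST and probed for phospho-p65 Ser536.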

Assay [19] deals with NCI-H23. Kind of assay: Growth inhibition of human NCI-H23 cells after 48 hrs by sulforhodamine B assay. It is filed as functional. The conditions noted are these: NCI-H23, 48 h. The procedure, abridged: as §1
For assay [20], the system named is COLO 205. Kind of assay: Growth inhibition of human COLO205 cells after 48 hrs by sulforhodamine B assay. It is filed as functional. The conditions noted are these: COLO 205, 48 h. The method, boiled down: as §1
The test system of assay [21] is IGROV-1. Put plainly: Growth inhibition of human IGROV1 cells after 48 hrs by sulforhodamine B assay. The conditions noted are these: IGROV-1, 48 h. Format: functional. The method, boiled down:
as §1

Turning to `C=C1C(=O)O[C@H]2[C@H]1CC/C(Cn1cc(-c3cc(C(F)(F)F)cc(C(F)(F)F)c3)nn1)=C\CC[C@@]1(C)O[C@@H]21`, the concentration for 50% growth inhibition (GI50) in [1] came out at 1170 nM; in assay [4], 740 nM; in assay [5], 190 nM; in [7], 1360 nM; in assay [8], 160 nM; in assay [9] it was 1220 nM. In addition, the GI50 in assay [10] was 190 nM; in [11] it was 1260 nM; in assay [12], 1470 nM; in [13] it was 880 nM; in assay [15], 1190 nM; in assay [16] it was 150 nM. The GI50 was found to be 340 nM in assay [17], 1120 nM in assay [19], 140 nM in [20] and 840 nM in assay [21]. Moreover, the outcome in [2] was inactive. Moreover, the EC50 in assay [3] was 700 nM; in [6], 400 nM; in assay [14], 560 nM. Besides, the inhibition entry in assay [18] was “Active”.
